Data: ChEMBL document CHEMBL1255555, “Parallel synthesis and anti-inflammatory activity of cyclic peptides cyclosquamosin D and Met-cherimolacyclopeptide B and their analogs” (2010)
The source made the active and inactive calls. No cut-off for these calls is given here. Residues, ends and D or L forms follow the SMILES beside them.

Tests used:
J774.A1 [1] = experiment: Antiinflammatory activity in mouse J774A1 cells assessed as inhibition of LPS-stimulated TNFalpha stimulation after 4 hrs by ELISA; format: functional, cell-based
In short: (§1)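 Murine macrophage J774A.1 cells in RPMI1640 with 10% heat-inactivated FBS, glutamine, pyruvate, nonessential amino acids, HEPES and 2-mercaptoethanol. Peptides, dissolved in DMSO, added for 1 h at 37 °C before LPS (0.1 µg/mL) for a further 4 or 6 h. IL-6 or TNF-α in supernatant measured by sandwich ELISA: biotinylated detection antibody, avidin-HRP, ABTS substrate, OD 405 nm.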

J774.A1 [2] = experiment: Antiinflammatory activity in mouse J774A1 cells assessed as inhibition of LPS-stimulated IL6 stimulation after 4 hrs by ELISA; format: functional; in short: as §1

Row | Structure (SMILES) | Activity (J774.A1 [1]) | Activity (J774.A1 [2]) | Activity (J774.A1 [2]; record 2)
1 | COc1ccc(C[C@@H]2NC(=O)[C@H](Cc3ccc(O)cc3)NC(=O)[C@H](CO)NC(=O)[C@H](CC(C)C)NC(=O)[C@H](C(C)C)NC(=O)CNC(=O)CNC(=O)[C@@H]3CCCN3C2=O)cc1 (cyclo(GGVLSYY(Me)P)) | inactive | Active | 25%
2 | CC(C)C[C@@H]1NC(=O)[C@H](C(C)C)NC(=O)CNC(=O)[C@H](C)NC(=O)[C@@H]2CCCN2C(=O)[C@H](Cc2ccc(O)cc2)NC(=O)[C@H](Cc2ccc(O)cc2)NC(=O)[C@H](CO)NC1=O (cyclo(AGVLSYYP)) | Active | Active | –
3 | CC(C)C[C@@H]1NC(=O)[C@H](C(C)C)NC(=O)[C@H](C)NC(=O)CNC(=O)[C@@H]2CCCN2C(=O)[C@H](Cc2ccc(O)cc2)NC(=O)[C@H](Cc2ccc(O)cc2)NC(=O)[C@H](CO)NC1=O (cyclo(AVLSYYPG)) | – | Active | –
4 | CC[C@H](C)[C@@H]1NC(=O)[C@@H]2CCCN2C(=O)[C@H](CC(C)C)NC(=O)[C@H](CCSC)NC(=O)[C@H](C)NC(=O)[C@H]([C@@H](C)O)NC(=O)[C@H](CCC(N)=O)NC(=O)[C@@H]2CCCN2C1=O (cyclo(AMLPIPQT)) | Active | Active | –
5 | CC[C@@H](C)[C@@H]1NC(=O)[C@@H]2CCCN2C(=O)[C@H](CC(C)C)NC(=O)[C@H](C)NC(=O)CNC(=O)[C@H]([C@@H](C)O)NC(=O)[C@H](CCC(N)=O)NC(=O)[C@@H]2CCCN2C1=O | Active | Active | –
